Compound activity as filed in PubChem BioAssay.
HIF activator – HIF pathway transcriptional activation; AID 1910; activation, % at 7.5 µM (by protocol); U2OS HRE-luciferase reporter, luminescence; normalized: DMSO 0%, desferrioxamine 100%; hit rate 0.32% among 300,000;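 active means mean activation of at least 10% of the iron chelator positive control signal, with at least half of replicates also reaching 10%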
CendR NRP1 mod – NRP-1/CendR interaction modulation. O14786. inhibition, % at 25 µM. FAM-RPARPAR peptide binding to NRP-1, fluorescence polarization. hit rate 0.85% among 360,000;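 active means inhibition or corrected inhibition above about 18%, plus a signal ratio from 0.5 to 1.5, limit read from the data, passing the limit was not always enough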
V-ATPase pHluor – yeast V-ATPase proton transport regulation by pHLuorin; S. cerevisiae, pHLuorin cytosolic pH fluorescence; response, % at 10 µM; hit rate 0.37% among 350,000; in the data active means response mostly above about 7.3%, no sharp cut-off; inactive means mostly below about 5.4%; further: actives read high
T cruzi repl – blocks replication of Trypanosoma cruzi; T. cruzi beta-gal in NIH3T3, luminescence, 90 h; inhibition, % (no concentration beside the values); hit rate 1.4% among 300,000; AID 1885;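 active means mean inhibition across valid replicates above about 55%, limit read from the data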;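 further: signal also drops with host cell toxicity which is not excluded here; 0% = plate median of DMSO wells and 100% = zero luminescence signal; higher percent means less beta-gal luminescence so fewer parasites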
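compound dosing = single 50 nL compound addition per well in DMSO | material = NIH/3T3 host cells with β-galactosidase reporter T. cruzi | input = 5,000 host fibroblasts per well | timing = ≥90 h infection period, 3 h prior cell attachment | read-out basis = percent inhibition of parasite-derived β-gal signal | detection = GalScreen β-gal luminescence, detergent lysis, 60 min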
AI-2 QS modul – modulators of Vibrio harveyi AI-2 quorum sensing system. Vibrio harveyi JMH597 AI-2 luminescence/OD600 ratio, 9 h; stronger effect = lower value; strain lacks LuxN and CqsS sensors; 0 = neutral-control median. activity change, % at 7.5 µM. hit rate 0.4% among 300,000. AID 2094; in the data active means activity change below about -75%, passing the limit was not always enough;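 further: luminescence divided by OD600 gain over 9 h not by final OD600 alone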
Yeast superoxide – caloric restriction mimetics inhibiting age-related superoxide in yeast. hit rate 0.18% among 330,000. superoxide response (% of plate mean), % at 10 µM. S. cerevisiae aged cells, superoxide DHE fluorescence; stronger effect = lower value;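 active means superoxide response under a set limit, about three screen SD below normal, cut at about 65% in these data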;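 further: yeast aged for seven days with compound at 30 °C before DHE staining; 100% = average MFI of all compound-treated wells on the plate with controls excluded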
* = called active by the depositor. Compounds with a hit are over-represented: about 3% of the library has one in this group of screens.

COc1ccc(NS(=O)(=O)c2cccc(NC(=O)CNC(C)=O)c2)cc1 was read as HIF activator 0, CendR NRP1 mod -13, V-ATPase pHluor -2, T cruzi repl 2, AI-2 QS modul 15 and Yeast superoxide 103.
For O=C(Cn1cccc1)Nc1ccc(OC(F)(F)F)cc1 the results were HIF activator 0, CendR NRP1 mod 15, V-ATPase pHluor 13, T cruzi repl -19, AI-2 QS modul 27 and Yeast superoxide 106.
`NC(=O)Nc1ccc(Oc2c(F)c(F)c(F)c(F)c2F)cc1` gave HIF activator -1, CendR NRP1 mod 40*, V-ATPase pHluor -3, T cruzi repl 1, AI-2 QS modul 31 and Yeast superoxide 99.
Screening O=C(NCC(c1cccnc1)N1CCN(c2ccc(F)cc2)CC1)OCc1ccccc1 (stereo unspecified) returned HIF activator 0, CendR NRP1 mod 5, V-ATPase pHluor 2, T cruzi repl 60*, AI-2 QS modul inconclusive and Yeast superoxide 93.
Screening Nc1nc(N2CCCCC2)nc(N(c2ccccc2)c2ccccc2)n1 returned HIF activator 0, CendR NRP1 mod 1, V-ATPase pHluor -1, T cruzi repl 13, AI-2 QS modul 18 and Yeast superoxide 89.
For CC(=O)Nc1ccc(C(=O)N2CCCCC2c2cc(C(=O)NC(C)C)no2)cc1 (stereo unspecified) the results were CendR NRP1 mod 44*.
`CCN(CC)CCCN1C=C2C(=O)C(C)(OC(=O)C3CCCC3)C(=O)C(c3ccccc3)=C2C=C1CCCC(=O)OC` (stereo unspecified) gave HIF activator -2, CendR NRP1 mod 36*, V-ATPase pHluor 0, T cruzi repl 33, AI-2 QS modul -4 and Yeast superoxide 99.
Screening O=C(Nc1cccc(-c2cn3cccnc3n2)c1)c1ccc(Br)o1 returned HIF activator 0, CendR NRP1 mod -28, V-ATPase pHluor -4, T cruzi repl 71*, AI-2 QS modul 19 and Yeast superoxide 104.
`CCC1(O)C(=O)OCc2c1cc1n(c2=O)Cc2cc3cc(O)ccc3nc2-1` (stereo unspecified) gave CendR NRP1 mod 45* and V-ATPase pHluor -3.
`O=C(c1ccccc1)N1CCC(O)(c2ccc3c(c2)OCO3)CC1` gave HIF activator 0, CendR NRP1 mod 7, V-ATPase pHluor 2, T cruzi repl -11, AI-2 QS modul -3 and Yeast superoxide 110.
For CCCCNc1ncnc2c1cnn2-c1ccc(Cl)cc1 the results were HIF activator 4, CendR NRP1 mod -3, V-ATPase pHluor 1, T cruzi repl -31, AI-2 QS modul -5 and Yeast superoxide 85.
Screening Cc1ccc(Cl)cc1N1CCN(Cc2cc3c(cc2O)CCC3)CC1 returned HIF activator 0, CendR NRP1 mod 4, V-ATPase pHluor -8, T cruzi repl 58*, AI-2 QS modul 21 and Yeast superoxide 87.
`O=C(COC(=O)CN=C1NS(=O)(=O)c2ccccc21)Nc1ccccc1OC(F)F` gave HIF activator 0, CendR NRP1 mod -6, V-ATPase pHluor 15*, T cruzi repl -11, AI-2 QS modul 36 and Yeast superoxide 86.
For C[C@@H](C(=O)NCCCCCC(=O)O)n1nnc2ccccc2c1=O the results were HIF activator -15, CendR NRP1 mod 4, V-ATPase pHluor 1, T cruzi repl -4, AI-2 QS modul -3 and Yeast superoxide 95.
Screening COC(=O)NC(=S)Nc1ccc(Oc2ccc(Cl)cc2Cl)c(Cl)c1 returned HIF activator 0, CendR NRP1 mod -9, V-ATPase pHluor 6, T cruzi repl 62*, AI-2 QS modul 17 and Yeast superoxide 94.
COc1cccc(/C=N/NC(=O)CSc2nnc(C)n2-c2ccccc2)c1O was read as HIF activator 1, CendR NRP1 mod 6, V-ATPase pHluor -6, T cruzi repl -17, AI-2 QS modul 6 and Yeast superoxide 97.
`COC(=O)C(NC(=O)CCC(=O)N[C@@H](C(=O)OC)c1ccccc1)c1ccccc1` (stereo partly specified) gave HIF activator 0, CendR NRP1 mod 25*, V-ATPase pHluor 2, T cruzi repl -9, AI-2 QS modul 8 and Yeast superoxide 105.
Screening Cc1ccccc1CC(=O)Nc1ccc2c(c1)c(=O)n(C)n2-c1cccs1 returned CendR NRP1 mod 27*.
Screening COc1cc(C)ccc1OCc1cc(C(=O)NCc2ccncc2)no1 returned HIF activator 2, CendR NRP1 mod -4, V-ATPase pHluor 3, T cruzi repl 6, AI-2 QS modul 41 and Yeast superoxide 96.
Screening Cc1ccc(Cn2c(O)c(N=NC(=S)Nc3ccccc3F)c3ccccc32)cc1 returned HIF activator 0, CendR NRP1 mod -7, V-ATPase pHluor 0, T cruzi repl 66*, AI-2 QS modul 18 and Yeast superoxide 89.
`COc1ccc(C2/C=C\CC(NS(=O)(=O)c3ccc(C)cc3)CC(=O)N2Cc2ccccc2F)cc1` (stereo unspecified) gave CendR NRP1 mod -14, V-ATPase pHluor 0 and Yeast superoxide 101.
Screening O=C(OCn1ncc(Br)c(Br)c1=O)c1c(F)cccc1F returned HIF activator -3, T cruzi repl 39, AI-2 QS modul -40 and Yeast superoxide 92.
`Cc1nn(C)cc1S(=O)(=O)NCc1ccc2c(c1)OCO2` gave HIF activator 263*, CendR NRP1 mod 3, V-ATPase pHluor 1, T cruzi repl 1, AI-2 QS modul 21 and Yeast superoxide 115.
For S=c1[nH]c(-c2ccccc2)cn1/N=C/c1ccncc1 the results were HIF activator 2, CendR NRP1 mod 2, V-ATPase pHluor -3, T cruzi repl -7, AI-2 QS modul 12 and Yeast superoxide 97.
For COc1ccc(NC(=O)C2Cc3c(-c4ccncc4)ccnc3O2)cc1OC (stereo unspecified) the results were CendR NRP1 mod 17.
`O=C(N/N=C/c1coc2ccccc2c1=O)c1cn(-c2ccccc2)nc1-c1ccccc1` gave HIF activator 0, CendR NRP1 mod -7, V-ATPase pHluor -1, T cruzi repl -17, AI-2 QS modul 7 and Yeast superoxide 94.
Screening CCN(CC)c1nc(-c2ccccc2)ncc1S(=O)(=O)c1ccc(C)cc1 returned HIF activator -1, CendR NRP1 mod -7, V-ATPase pHluor -6, T cruzi repl 58*, AI-2 QS modul 10 and Yeast superoxide 112.
COc1ccc(OC)c(CN2CCC(C(=O)N3CCN(c4ccccc4F)CC3)CC2)c1 was read as HIF activator 0, CendR NRP1 mod -7, V-ATPase pHluor -1, T cruzi repl 1, AI-2 QS modul 17 and Yeast superoxide 100.
